In ChEMBL document CHEMBL1781898, “Orally active achiral N-hydroxyformamide inhibitors of ADAM-TS4 (aggrecanase-1) and ADAM-TS5 (aggrecanase-2) for the treatment of osteoarthritis” (Bioorg Med Chem Lett, 2011):

Experiments:
[1] = target: T1, A disintegrin and metalloproteinase with thrombospondin motifs 4 (Homo sapiens, UniProt O75173); test: Inhibition of ADAMTS-4 assessed as substrate cleavage after 16 hrs by fluorescence assay
T1 sequence (O75173 whole entry): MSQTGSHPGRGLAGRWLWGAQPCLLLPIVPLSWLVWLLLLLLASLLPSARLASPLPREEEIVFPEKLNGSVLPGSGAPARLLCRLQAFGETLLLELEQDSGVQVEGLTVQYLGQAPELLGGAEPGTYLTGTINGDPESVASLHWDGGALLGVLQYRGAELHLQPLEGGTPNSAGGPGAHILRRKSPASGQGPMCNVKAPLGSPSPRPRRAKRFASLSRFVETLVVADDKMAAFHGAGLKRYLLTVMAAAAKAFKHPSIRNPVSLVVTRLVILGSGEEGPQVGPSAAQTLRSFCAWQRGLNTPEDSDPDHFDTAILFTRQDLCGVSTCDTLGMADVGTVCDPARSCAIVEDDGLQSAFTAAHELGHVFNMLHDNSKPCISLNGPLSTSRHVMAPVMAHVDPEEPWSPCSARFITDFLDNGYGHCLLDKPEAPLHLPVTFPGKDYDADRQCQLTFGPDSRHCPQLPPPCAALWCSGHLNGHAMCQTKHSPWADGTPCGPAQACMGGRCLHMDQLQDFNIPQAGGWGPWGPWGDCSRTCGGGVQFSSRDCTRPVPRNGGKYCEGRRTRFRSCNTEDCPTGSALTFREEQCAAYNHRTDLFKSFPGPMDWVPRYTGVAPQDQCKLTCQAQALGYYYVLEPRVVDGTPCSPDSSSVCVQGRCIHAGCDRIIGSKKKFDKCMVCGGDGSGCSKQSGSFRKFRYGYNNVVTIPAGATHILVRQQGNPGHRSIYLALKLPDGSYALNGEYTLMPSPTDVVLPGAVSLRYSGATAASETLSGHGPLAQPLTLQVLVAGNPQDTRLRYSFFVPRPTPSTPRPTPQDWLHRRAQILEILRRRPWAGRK
Procedure, shortened: (§1)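 Enzyme inhibition IC50s derived from at least six measurements, standard errors normally <5% within an assay; a standard compound run to keep assay-to-assay variability within twofold.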

Collagenase 3 = Collagenase 3 (Homo sapiens, UniProt P45452); test: Inhibition of recombinant human MMP-13 assessed as substrate cleavage after 20 hrs by fluorescence assay; procedure, shortened: as §1
[2] = target: Matrix metalloproteinase-14 (Homo sapiens, UniProt P50281); test: Inhibition of recombinant human MMP-14 assessed as substrate cleavage after 20 hrs by fluorescence assay; procedure, shortened: as §1
Interstitial collagenase = target: T2, Interstitial collagenase (Homo sapiens, UniProt P03956); test: Inhibition of recombinant human MMP-1 assessed as substrate cleavage after 20 hrs by fluorescence assay; procedure, shortened: as §1
T2 sequence (P03956 whole entry): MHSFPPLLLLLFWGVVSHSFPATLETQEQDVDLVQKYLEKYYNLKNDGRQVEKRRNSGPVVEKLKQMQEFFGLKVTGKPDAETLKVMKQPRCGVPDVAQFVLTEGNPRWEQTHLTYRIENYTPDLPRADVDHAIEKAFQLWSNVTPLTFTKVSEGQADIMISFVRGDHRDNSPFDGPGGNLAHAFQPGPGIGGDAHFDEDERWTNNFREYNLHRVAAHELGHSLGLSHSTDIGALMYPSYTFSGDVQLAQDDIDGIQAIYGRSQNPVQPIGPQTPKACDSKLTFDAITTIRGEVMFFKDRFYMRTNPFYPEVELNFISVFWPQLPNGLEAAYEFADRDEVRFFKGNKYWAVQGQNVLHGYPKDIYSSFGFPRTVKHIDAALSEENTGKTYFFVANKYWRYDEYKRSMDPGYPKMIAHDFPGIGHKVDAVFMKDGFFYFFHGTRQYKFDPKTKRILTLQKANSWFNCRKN

Cytochrome P450 3A4 = Cytochrome P450 3A4 (Homo sapiens, UniProt P08684); test: Inhibition of CYP3A4; format: ADME
Procedure, shortened: (§2)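 Inhibition of cytochrome P450 isoforms 1A2, 2C9, 2C19, 2D6 and 3A4, reported as pIC50.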

[3] = target: 72 kDa type IV collagenase (Homo sapiens, UniProt P08253); test: Inhibition of recombinant human MMP-2 assessed as substrate cleavage after 20 hrs by fluorescence assay; procedure, shortened: as §1
[4] = Intrinsic clearance in human liver microsomes; format: ADME, Microsome
Procedure, shortened: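 Human liver microsome metabolism; intrinsic clearance expressed as μL/min/mg, reported as mean of eight separate experiments.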

[5] = Clearance in rat at 2 mg/kg, iv; format: ADME, organism-based; parameters: dose 2 mg/kg, route intravenous; conditions: in vivo
Procedure, shortened: (§3)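 Rat iv PK: 2 mg/kg iv, n = 2 animals; clearance, half-life and Vdss determined.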

[6] = Volume of distribution at steady state in rat at 2 mg/kg, iv; format: ADME, organism-based; parameters: dose 2 mg/kg, route intravenous; conditions: in vivo, read-out: Vdss; procedure, shortened: as §3
[7] = Half life in rat at 2 mg/kg, iv; format: ADME, organism-based; parameters: dose 2 mg/kg, route intravenous; conditions: in vivo; procedure, shortened: as §3
[8] = Lipophilicity, log D of the compound; format: physicochemical; conditions: octanol/water
[9] = Thermodynamic solubility of the compound in phosphate buffer at pH 7.4 after 24 hrs; format: physicochemical; conditions: read-out: Therm_solubility
[10] = Free drug level in human; format: ADME, organism-based; conditions: in vivo
[11] = Free drug level in dog; format: ADME, organism-based, Canis lupus familiaris; conditions: in vivo
[12] = Apparent permeability across apical to basolateral side in human Caco2 cells at 10 uM; format: ADME, cell-based; conditions: Caco-2
[13] = Clearance in mouse; format: ADME, organism-based; conditions: in vivo
[14] = Half life in mouse; format: ADME, organism-based; conditions: in vivo
[15] = Half life in rat at 2 mg/kg, iv and 3 to 10 mg/kg, po; format: ADME, organism-based; conditions: in vivo
[16] = Clearance in dog at 1 mg/kg, iv and 1 mg/kg, po; format: ADME, organism-based, Canis lupus familiaris; conditions: in vivo
[17] = Half life in dog at 1 mg/kg, iv and 1 mg/kg, po; format: ADME, organism-based, Canis lupus familiaris; conditions: in vivo
[18] = Volume of distribution at steady state in dog at 1 mg/kg, iv and 1 mg/kg, po; format: ADME, organism-based, Canis lupus familiaris; conditions: in vivo, read-out: Vdss
[19] = Oral bioavailability in mouse; format: ADME, organism-based; conditions: in vivo
[20] = Oral bioavailability in rat; format: ADME, organism-based; conditions: in vivo
[21] = Oral bioavailability in dog; format: ADME, organism-based, Canis lupus familiaris; conditions: in vivo
[22] = Inhibition of aggrecanase activity in human late stage diseased osteoarthritis cartilage explant assessed as inhibition of aggrecan degradation measuring ARGSVIL neo-peptide release
[23] = Inhibition of aggrecanase activity in IL-1-stimulated human osteoarthritis cartilage explant assessed as inhibition of aggrecan degradation measuring ARGSVIL neo-peptide release
[24] = Absolute bioavailability in mouse; format: ADME, organism-based; conditions: in vivo
[25] = Absolute bioavailability in rat; format: ADME, organism-based; conditions: in vivo
[26] = Absolute bioavailability in dog; format: ADME, organism-based, Canis lupus familiaris; conditions: in vivo
Cytochrome P450 2C9 = Cytochrome P450 2C9 (Homo sapiens, UniProt P11712); test: Inhibition of CYP2C9; format: ADME; procedure, shortened: as §2
Cytochrome P450 2D6 = Cytochrome P450 2D6 (Homo sapiens, UniProt P10635); test: Inhibition of CYP2D6; format: ADME; procedure, shortened: as §2
Cytochrome P450 2C19 = Cytochrome P450 2C19 (Homo sapiens, UniProt P33261); test: Inhibition of CYP2C19; format: ADME; procedure, shortened: as §2
Sequence of Cytochrome P450 2C19 (P33261 whole entry): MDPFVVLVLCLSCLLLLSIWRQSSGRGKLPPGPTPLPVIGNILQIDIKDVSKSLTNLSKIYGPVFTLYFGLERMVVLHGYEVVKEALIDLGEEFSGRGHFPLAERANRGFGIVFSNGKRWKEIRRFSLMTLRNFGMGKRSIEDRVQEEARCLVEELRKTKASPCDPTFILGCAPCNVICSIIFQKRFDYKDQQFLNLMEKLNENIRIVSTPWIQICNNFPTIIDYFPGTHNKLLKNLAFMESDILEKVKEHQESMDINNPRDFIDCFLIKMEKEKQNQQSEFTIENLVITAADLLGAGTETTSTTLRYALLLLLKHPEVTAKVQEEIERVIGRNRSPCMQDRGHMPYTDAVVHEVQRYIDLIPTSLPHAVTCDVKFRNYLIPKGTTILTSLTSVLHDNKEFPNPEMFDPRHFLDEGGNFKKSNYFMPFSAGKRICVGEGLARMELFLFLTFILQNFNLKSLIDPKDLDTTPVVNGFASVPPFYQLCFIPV

Sequence of 72 kDa type IV collagenase (P08253 whole entry): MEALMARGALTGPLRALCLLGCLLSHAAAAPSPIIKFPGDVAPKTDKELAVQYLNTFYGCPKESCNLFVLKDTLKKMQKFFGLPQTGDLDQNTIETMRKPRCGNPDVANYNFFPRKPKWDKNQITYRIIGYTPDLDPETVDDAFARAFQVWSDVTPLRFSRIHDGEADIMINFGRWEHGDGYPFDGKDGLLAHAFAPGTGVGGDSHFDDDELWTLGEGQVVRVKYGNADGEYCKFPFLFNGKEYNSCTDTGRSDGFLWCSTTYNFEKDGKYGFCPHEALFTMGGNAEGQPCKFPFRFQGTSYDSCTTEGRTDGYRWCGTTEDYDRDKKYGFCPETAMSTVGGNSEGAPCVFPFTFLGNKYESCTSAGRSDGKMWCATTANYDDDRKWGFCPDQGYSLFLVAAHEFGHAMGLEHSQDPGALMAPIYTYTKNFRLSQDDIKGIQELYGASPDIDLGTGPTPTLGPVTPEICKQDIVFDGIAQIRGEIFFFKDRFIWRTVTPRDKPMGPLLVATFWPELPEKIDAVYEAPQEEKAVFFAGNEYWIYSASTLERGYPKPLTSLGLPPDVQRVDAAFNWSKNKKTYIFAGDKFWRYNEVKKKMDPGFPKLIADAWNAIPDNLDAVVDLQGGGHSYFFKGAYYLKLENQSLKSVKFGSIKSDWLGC
Sequence of Cytochrome P450 2D6 (P10635 whole entry): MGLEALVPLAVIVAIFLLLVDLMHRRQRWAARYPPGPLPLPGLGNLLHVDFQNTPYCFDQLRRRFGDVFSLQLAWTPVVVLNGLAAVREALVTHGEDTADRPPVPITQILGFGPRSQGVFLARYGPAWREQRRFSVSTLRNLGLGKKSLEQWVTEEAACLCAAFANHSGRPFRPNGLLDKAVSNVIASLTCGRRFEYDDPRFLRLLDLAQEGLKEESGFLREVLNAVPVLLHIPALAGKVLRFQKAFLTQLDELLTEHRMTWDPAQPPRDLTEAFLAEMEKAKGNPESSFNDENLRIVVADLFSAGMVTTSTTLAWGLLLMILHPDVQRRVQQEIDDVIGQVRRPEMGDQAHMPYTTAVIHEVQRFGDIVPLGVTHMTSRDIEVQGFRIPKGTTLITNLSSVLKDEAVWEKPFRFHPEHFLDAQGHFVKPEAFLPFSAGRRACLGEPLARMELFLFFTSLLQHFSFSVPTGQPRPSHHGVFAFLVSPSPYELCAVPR
Sequence of Cytochrome P450 3A4 (P08684 whole entry, canonical isoform): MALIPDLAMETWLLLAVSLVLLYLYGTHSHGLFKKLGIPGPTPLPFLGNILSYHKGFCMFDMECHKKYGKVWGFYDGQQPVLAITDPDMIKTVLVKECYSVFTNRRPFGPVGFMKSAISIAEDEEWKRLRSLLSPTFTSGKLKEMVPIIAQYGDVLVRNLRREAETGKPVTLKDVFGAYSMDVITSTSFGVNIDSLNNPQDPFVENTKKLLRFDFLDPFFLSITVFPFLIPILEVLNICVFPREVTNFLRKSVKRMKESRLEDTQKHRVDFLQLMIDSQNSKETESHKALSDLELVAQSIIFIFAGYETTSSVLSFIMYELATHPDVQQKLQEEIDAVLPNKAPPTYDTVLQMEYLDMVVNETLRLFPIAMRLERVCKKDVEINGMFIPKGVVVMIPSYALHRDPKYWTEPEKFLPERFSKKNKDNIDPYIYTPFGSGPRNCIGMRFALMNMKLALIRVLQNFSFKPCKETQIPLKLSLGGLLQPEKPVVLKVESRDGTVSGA
Sequence of Cytochrome P450 2C9 (P11712 whole entry): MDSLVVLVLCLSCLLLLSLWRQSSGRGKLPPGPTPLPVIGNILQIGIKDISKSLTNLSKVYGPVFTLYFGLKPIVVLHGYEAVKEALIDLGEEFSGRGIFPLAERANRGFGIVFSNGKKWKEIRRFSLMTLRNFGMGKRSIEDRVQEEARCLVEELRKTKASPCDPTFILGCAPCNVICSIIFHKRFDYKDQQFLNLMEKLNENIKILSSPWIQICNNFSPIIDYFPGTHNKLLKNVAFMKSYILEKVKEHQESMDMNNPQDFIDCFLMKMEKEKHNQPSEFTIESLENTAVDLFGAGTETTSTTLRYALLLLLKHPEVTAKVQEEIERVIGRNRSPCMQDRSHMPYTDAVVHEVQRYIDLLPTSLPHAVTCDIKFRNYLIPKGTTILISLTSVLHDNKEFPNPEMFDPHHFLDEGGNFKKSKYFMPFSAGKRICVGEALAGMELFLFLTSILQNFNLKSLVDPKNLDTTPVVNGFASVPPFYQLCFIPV

- IC50 [1]: 26 nM
- IC50 (Collagenase 3): > 31000 nM
- IC50 [2]: > 23000 nM
- IC50 (Interstitial collagenase): > 10000 nM
- inhibition (INH) (Cytochrome P450 3A4): Not Active
- IC50 [3]: > 23000 nM
- microsomal CLint [4]: 3.1 µL/min/mg
- clearance [5]: 24 mL/min/kg
- Vd [6]: 3 L/kg
- half-life [7]: 8.9 h
- logD [8]: 0.9
- solubility thermodynamic at 24 h [9]: > 1000 µM
- fraction unbound [10]: > 0.5
- fraction unbound [11]: > 0.5
- Papp A→B at 10 µM [12]: 8.3 ×10⁻⁶ cm/s
- clearance [13]: 30 mL/min/kg
- half-life [14]: 2.6 h
- half-life [15]: 8.9 h
- clearance [16]: 13 mL/min/kg
- half-life [17]: 19.1 h
- Vd [18]: 10.9 L/kg
- bioavailability [19]: 54%
- bioavailability [20]: 45%
- bioavailability [21]: 52%
- IC50 [22]: 150 nM
- IC50 [23]: 120 nM
- bioavailability [24]: 54%
- bioavailability [25]: 45%
- bioavailability [26]: 52%
- inhibition (INH) (Cytochrome P450 2C9): Not Active
- inhibition (INH) (Cytochrome P450 2D6): Not Active
- inhibition (INH) (Cytochrome P450 2C19): Not Active
Compound: Cc1noc(C)c1CCC1CCN(S(=O)(=O)CC2(N(O)C=O)CCOCC2)CC1
